The source of these data is ChEMBL document CHEMBL1156936, “2,3-Diamino acid modifying 3S-tetrahydroisoquinoline-3-carboxylic acids: leading to a class of novel agents with highly unfolded conformation, selective in vitro anti-platelet aggregation and potent in vivo anti-thrombotic activity” (Bioorg Med Chem, 2010).

Test [1] concerns Platelet. In words: Inhibition of adenosine diphosphate-induced pig platelet aggregation measured for 5 mins. It counts as functional, cell-based. The following applies: Sus scrofa.
In test [2] the test system is Platelet. Nature of the test: Inhibition of platelet activating factor-induced pig platelet aggregation measured for 5 mins. It counts as functional, cell-based. The following applies: Sus scrofa.
The test system of test [3] is Platelet. In words: Inhibition of arachidonic acid-induced pig platelet aggregation measured for 5 mins. It is filed as functional, cell-based. The following applies: Sus scrofa.
The test system of test [4] is Platelet. Nature of the test: Inhibition of thrombin-induced pig platelet aggregation measured for 5 mins. It is filed as functional, cell-based. Particulars: Sus scrofa. The essentials: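 Pig blood spun at 1000g for 10 min to give PRP and at 1500g for 10 min to give PPP. Platelets adjusted to 2×10⁸/ml with autologous PPP, and 0.5 ml is pre-mixed with NS or drug at six tenfold-spaced final concentrations. After baseline the agonist is added (thrombin final 0.1 U/ml). Optical aggregation is read at 37 °C for 5 min. Peak height is taken as maximal aggregation, and % inhibition is calculated against NS. Run in sextuplicate; IC50 from the concentration–inhibition curve.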

In test [5] the test system is Rattus norvegicus. Nature of the test: Antithrombotic activity in Wistar rat assessed as reduction of thrombus weight at 30 nmol/kg, iv. It is filed as functional. Summed up: (§1)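 Male Wistar rats (250–300 g) with an arteriovenous shunt: a polyethylene tube holding a thread joins the right carotid artery to the left jugular vein. Heparin sodium is injected through the tube, then vehicle (NS) or drug dissolved in NS and kept on ice. Blood flows for 15 min, and the wet thrombus on the thread is weighed. Analysis by ANOVA.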

For test [6], the system named is Rattus norvegicus. Nature of the test: Antithrombotic activity in Wistar rat assessed as reduction of thrombus weight at 30 nmol/kg, po. It counts as functional. The essentials: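 Drug in NS (or NS alone, 0.6 ml) is given orally to male Wistar rats (250–300 g), then pentobarbital sodium 80.0 mg/kg ip. Thirty min later the right carotid artery and left jugular vein are exposed and joined by a heparinized thread-containing shunt. Blood flows for 15 min, and the wet thrombus is weighed. n=12; analysis by ANOVA.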

Test [7] deals with Rattus norvegicus. In words: Antithrombotic activity in Wistar rat assessed as reduction of thrombus weight at 3 nmol/kg, iv. It counts as functional. The essentials: as §1
Test [8] deals with Rattus norvegicus. In words: Antithrombotic activity in iv dosed Wistar rat assessed as reduction of thrombus weight. It counts as functional, organism-based. The essentials:
as §1

Test [9] concerns Rattus norvegicus. In words: Antithrombotic activity in Wistar rat assessed as reduction of thrombus weight at 0.3 nmol/kg, iv. It counts as functional. Summed up:
as §1

The test system of test [10] is Rattus norvegicus. In words: Antithrombotic activity in Wistar rat assessed as reduction of thrombus weight at 0.03 nmol/kg, iv. It counts as functional. The essentials:
as §1

In test [11] the test system is Rattus norvegicus. Nature of the test: Antithrombotic activity in Wistar rat assessed as reduction of thrombus weight at 165 umol/kg, iv. It is filed as functional. The essentials:
as §1

For test [12], the system named is Rattus norvegicus. In words: Antithrombotic activity in Wistar rat assessed as reduction of thrombus weight at 15 umol/kg, iv. It counts as functional. Summed up: as §1

Molecules are shown by their SMILES. Square brackets hold non-standard residues; d marks the D form. Peptide text beside a SMILES is read from it. Tic = O=C(O)[C@@H]1Cc2ccccc2CN1

Turning to `CC(C)C[C@H](NC(=O)[C@@H]1Cc2ccccc2CN1C(=O)[C@@H](N)CC(C)C)C(=O)O` (H-Leu-[Tic]-Leu-OH), the IC50 turned out to be 2.57 nM in test [1], 5.03 nM in test [2], 8.17 nM in [3] and 10 nM in test [4]. The Activity in test [5] is 19.53 mg.

Regarding `NC(=O)CC[C@H](NC(=O)[C@@H]1Cc2ccccc2CN1C(=O)[C@@H](N)CCC(N)=O)C(=O)O` (H-Gln-[Tic]-Gln-OH), the IC50 in [1] was 2.55 nM; in [2] it was 5.72 nM; in test [3], 8.37 nM; in test [4] it was 9.13 nM. The Activity is given as 18.13 mg in [5] and 18.23 mg in [6].

With `CC[C@H](C)[C@H](N)C(=O)N1Cc2ccccc2C[C@H]1C(=O)N[C@H](C(=O)O)[C@@H](C)CC` (H-Ile-[Tic]-Ile-OH), the IC50 in [1] is 2.89 nM; in test [2], 5.64 nM; in test [3], 8.92 nM; in test [4], 11.3 nM. The Activity in test [5] came out at 24.3 mg.

Turning to `N[C@@H](CS)C(=O)N1Cc2ccccc2C[C@H]1C(=O)N[C@@H](CS)C(=O)O` (H-Cys-[Tic]-Cys-OH), the IC50 came out at 3.26 nM in test [1], 6.32 nM in [2], 8.18 nM in test [3] and 9.64 nM in test [4]. Besides, in test [5], the Activity is on record as 19.35 mg.

For `CSCC[C@H](NC(=O)[C@@H]1Cc2ccccc2CN1C(=O)[C@@H](N)CCSC)C(=O)O` (H-Met-[Tic]-Met-OH), the IC50 in [1] was 3.42 nM; in test [2], 4.91 nM; in test [3], 8.19 nM; in test [4], 9.99 nM. In addition, the Activity in test [5] amounted to 19.36 mg.

On to `C[C@@H](O)[C@H](N)C(=O)N1Cc2ccccc2C[C@H]1C(=O)N[C@H](C(=O)O)[C@@H](C)O` (H-Thr-[Tic]-Thr-OH), for which the IC50 in test [1] worked out at 2.89 nM; in test [2], 4.14 nM; in [3] it was 10 nM; in [4], 10.8 nM. For the same molecule, the Activity is 20.95 mg in test [7]; “Dose-dependent effect” in test [8]; 14.32 mg in [5]; 28.63 mg in test [9]; 17.53 mg in test [6].

As for `N=C(N)NCCC[C@H](NC(=O)[C@@H]1Cc2ccccc2CN1C(=O)[C@@H](N)CCCNC(=N)N)C(=O)O` (H-Arg-[Tic]-Arg-OH), the Activity in test [10] was 19.71 mg; in test [7] it was 16.29 mg; in [8], “Dose-dependent effect”; in test [5], 10.61 mg; in [6], 15.15 mg. In addition, the IC50 turned out to be 3.15 nM in test [1], 6.07 nM in [2], 9.17 nM in test [3] and 9.87 nM in [4].

Consider `NCC(=O)N1Cc2ccccc2C[C@H]1C(=O)NCC(=O)O` (H-Gly-[Tic]-Gly-OH), for which the IC50 in test [1] was found to be 2.44 nM; in test [2], 5.15 nM; in test [3], 7.95 nM; in test [4], 10.6 nM. For the same molecule, the Activity in test [5] was 25.2 mg.

`N[C@@H](CCC(=O)O)C(=O)N1Cc2ccccc2C[C@H]1C(=O)N[C@@H](CCC(=O)O)C(=O)O` (H-Glu-[Tic]-Glu-OH): the IC50 turned out to be 2.19 nM in [1], 4.19 nM in test [2], 9.86 nM in [3] and 10.3 nM in test [4]. The Activity in test [5] came to 18.95 mg.

For `CC(=O)Oc1ccccc1C(=O)O` [ASPIRIN], in test [11], the Activity was 13.22 mg.

As to `N[C@@H](CO)C(=O)N1Cc2ccccc2C[C@H]1C(=O)N[C@@H](CO)C(=O)O` (H-Ser-[Tic]-Ser-OH), the IC50 in test [1] came out at 2.17 nM; in test [2], 5.36 nM; in test [3] it was 7.99 nM; in test [4] it was 10.2 nM. The Activity in test [5] came to 20.97 mg.

Consider `N[C@@H](Cc1c[nH]cn1)C(=O)N1Cc2ccccc2C[C@H]1C(=O)N[C@@H](Cc1cnc[nH]1)C(=O)O` (H-His-[Tic]-His-OH), for which the IC50 in [1] worked out at 2.84 nM; in [2], 5.57 nM; in test [3], 9.38 nM; in test [4], 10 nM. Further, the Activity in [5] was 20.91 mg.

Consider `NC(=O)C[C@H](NC(=O)[C@@H]1Cc2ccccc2CN1C(=O)[C@@H](N)CC(N)=O)C(=O)O` (H-Asn-[Tic]-Asn-OH), for which the IC50 in [1] is 3.07 nM; in [2], 5.39 nM; in test [3] it was 8.28 nM; in test [4] it was 8.43 nM. The Activity in [5] is on record as 17.95 mg; in [6], 16.88 mg.

For the molecule `N[C@@H](Cc1ccc(O)cc1)C(=O)N1Cc2ccccc2C[C@H]1C(=O)N[C@@H](Cc1ccc(O)cc1)C(=O)O` (H-Tyr-[Tic]-Tyr-OH), the IC50 in [1] amounted to 2.58 nM; in test [2], 4.52 nM; in [3] it was 8.83 nM; in test [4], 9.84 nM. The Activity in test [5] was found to be 18.79 mg.

In the case of `N[C@@H](CC(=O)O)C(=O)N1Cc2ccccc2C[C@H]1C(=O)N[C@@H](CC(=O)O)C(=O)O` (H-Asp-[Tic]-Asp-OH), the concentration for half-maximal inhibition (IC50) stood at 3.48 nM in test [1], 4.37 nM in test [2], 9.55 nM in test [3] and 11.1 nM in test [4]. Also, the Activity in test [5] amounted to 20.49 mg.

With `CC(C)[C@H](N)C(=O)N1Cc2ccccc2C[C@H]1C(=O)N[C@H](C(=O)O)C(C)C` (H-Val-[Tic]-Val-OH), the IC50 in test [1] is 2.57 nM; in test [2], 5.87 nM; in [3] it was 9.08 nM; in test [4], 9.25 nM. Moreover, the Activity in test [5] was found to be 19.42 mg.

For the molecule `N[C@@H](Cc1ccccc1)C(=O)N1Cc2ccccc2C[C@H]1C(=O)N[C@@H](Cc1ccccc1)C(=O)O` (H-Phe-[Tic]-Phe-OH), the IC50 worked out at 2.23 nM in test [1], 4.92 nM in test [2], 7.84 nM in test [3] and 8.87 nM in test [4]. Moreover, the Activity in test [5] came to 22.51 mg.

Take `O=C(O)[C@@H]1Cc2ccccc2CN1`: the Activity in [12] worked out at 21.52 mg.

`NCCCC[C@H](NC(=O)[C@@H]1Cc2ccccc2CN1C(=O)[C@@H](N)CCCCN)C(=O)O` (H-Lys-[Tic]-Lys-OH): the IC50 in test [1] was found to be 3.73 nM; in test [2], 5.67 nM; in test [3], 9.64 nM; in test [4], 8.98 nM. The Activity in test [5] is 18.65 mg; in [6], 19.72 mg.

As for `C[C@H](N)C(=O)N1Cc2ccccc2C[C@H]1C(=O)N[C@@H](C)C(=O)O`, the IC50 came to 2.36 nM in test [1], 5.6 nM in [2], 8.73 nM in test [3] and 9.48 nM in [4]. Also, the Activity in [7] was 23.35 mg; in [8] it was “Dose-dependent effect”; in test [5], 17.12 mg; in test [9] it was 29.77 mg; in test [6], 18.89 mg.

What is called IC50 is the point on the concentration scale where inhibition reaches its midpoint. A higher IC50 goes with lower potency.
